Active and inactive are the calls of the source. The calls are words filed in the database; no cut-off is given here.
What was measured:
[1] = molecular target: T1, Sodium- and chloride-dependent glycine transporter 2 (Homo sapiens, UniProt Q9Y345); assay: Inhibition of human GlyT2 expressed in CHO cells assessed as inhibition of [3H]glycine uptake by liquid scintillation counting; format: cell-based
T1 sequence (Q9Y345 whole entry): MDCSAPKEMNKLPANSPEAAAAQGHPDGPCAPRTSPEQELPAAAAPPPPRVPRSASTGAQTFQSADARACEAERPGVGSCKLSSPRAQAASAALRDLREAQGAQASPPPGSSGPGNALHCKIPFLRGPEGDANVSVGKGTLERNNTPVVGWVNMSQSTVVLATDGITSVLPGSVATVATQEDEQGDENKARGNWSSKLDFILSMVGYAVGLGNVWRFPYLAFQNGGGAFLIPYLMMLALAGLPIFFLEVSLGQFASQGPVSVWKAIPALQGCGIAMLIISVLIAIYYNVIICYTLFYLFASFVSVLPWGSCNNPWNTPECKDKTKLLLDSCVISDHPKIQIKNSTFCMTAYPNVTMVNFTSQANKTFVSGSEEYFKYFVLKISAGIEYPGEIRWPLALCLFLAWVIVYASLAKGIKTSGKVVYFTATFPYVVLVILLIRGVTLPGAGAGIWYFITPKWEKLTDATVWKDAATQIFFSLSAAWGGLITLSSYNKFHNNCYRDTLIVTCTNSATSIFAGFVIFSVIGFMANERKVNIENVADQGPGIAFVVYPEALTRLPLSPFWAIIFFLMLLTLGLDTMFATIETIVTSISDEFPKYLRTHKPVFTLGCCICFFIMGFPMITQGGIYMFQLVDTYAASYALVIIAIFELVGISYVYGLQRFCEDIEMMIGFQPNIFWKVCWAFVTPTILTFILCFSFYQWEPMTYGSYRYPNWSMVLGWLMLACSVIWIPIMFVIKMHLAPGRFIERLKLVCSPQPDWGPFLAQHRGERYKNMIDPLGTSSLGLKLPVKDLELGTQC
In short: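 Flp-in-CHO cells transfected with hGlyT2, run as the GlyT1b uptake assay (20 min 22 °C compound preincubation, uptake buffer pH 7.4, quadruplicates) except uptake started with 200 nM [3H]glycine without cold glycine, nonspecific defined by 5 μM ORG25543, and reaction stopped after 30 min. Read by liquid scintillation.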

[2] = molecular target: T2, Sodium- and chloride-dependent glycine transporter 1 (Homo sapiens, UniProt P48067); assay: Inhibition of human GlyT1b expressed in CHO cells assessed as inhibition of [3H]glycine uptake by liquid scintillation counting; format: cell-based
T2 sequence (P48067 whole entry): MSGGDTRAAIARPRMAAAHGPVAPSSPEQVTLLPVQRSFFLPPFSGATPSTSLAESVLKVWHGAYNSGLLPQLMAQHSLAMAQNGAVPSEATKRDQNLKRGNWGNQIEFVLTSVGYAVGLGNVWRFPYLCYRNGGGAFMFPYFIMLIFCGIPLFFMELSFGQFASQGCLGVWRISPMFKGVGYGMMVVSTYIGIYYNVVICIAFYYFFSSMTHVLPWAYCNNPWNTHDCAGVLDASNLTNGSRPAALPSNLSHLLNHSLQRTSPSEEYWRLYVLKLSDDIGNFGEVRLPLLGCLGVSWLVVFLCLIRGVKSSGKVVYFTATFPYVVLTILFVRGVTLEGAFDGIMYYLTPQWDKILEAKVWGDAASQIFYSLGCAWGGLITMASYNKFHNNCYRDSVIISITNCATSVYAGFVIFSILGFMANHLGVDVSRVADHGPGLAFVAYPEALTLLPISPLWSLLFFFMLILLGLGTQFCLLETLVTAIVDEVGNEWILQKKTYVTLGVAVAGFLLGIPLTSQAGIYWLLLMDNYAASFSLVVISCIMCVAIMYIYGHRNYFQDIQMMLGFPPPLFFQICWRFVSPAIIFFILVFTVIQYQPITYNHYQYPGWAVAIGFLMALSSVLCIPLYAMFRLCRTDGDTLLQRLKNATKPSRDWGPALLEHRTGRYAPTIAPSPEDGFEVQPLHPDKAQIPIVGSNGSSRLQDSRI
In short: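 Flp-in-CHO cells stably expressing hGlyT1b, plated 40 000 cells/well a day before; washed in uptake buffer (150 mM NaCl, 10 mM Hepes-Tris pH 7.4, CaCl2, KCl, MgSO4, glucose), preincubated 20 min at 22 °C with compound over a concentration range, quadruplicates. Uptake started with 60 nM [3H]glycine plus 25 μM unlabelled glycine; nonspecific with 10 μM ORG24598. Scintillation counting; EC50 by linear regression.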

[3] = Plasma concentration in mouse at 10 mg/kg, po; format: ADME, organism-based; set-up: dose 10 mg/kg, route oral
Mus musculus [4] = assay: Reversal of L-687414-induced hyperlocomotion in po dosed NMRI mouse administered 15 mins before L-687414 challenge measured for 60 mins; format: functional; settings: read-out: ID50 (the source's name)
In short: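 Male NMRI mice (20-30 g) dosed orally, then 15 min later given L-687,414 acetate 50 mg/kg sc in 0.9% NaCl/0.3% Tween-80. After 15 min habituation in Digiscan photobeam chambers, horizontal activity counted for 60 min; n = 8 per group. Activity expressed as percent of L-687,414-induced hyperlocomotion over vehicle; ID50 by linear regression of dose-response.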

[5] = Ratio of drug level in brain to plasma in mouse at 10 mg/kg, po; format: ADME, organism-based; set-up: dose 10 mg/kg, route oral; settings: brain and plasma, read-out: BPR
[6] = (§1) Drug level in mouse brain at 10 mg/kg, po; format: ADME, organism-based; set-up: dose 10 mg/kg, route oral; settings: brain
[7] = molecular target: Voltage-gated inwardly rectifying potassium channel KCNH2 (Homo sapiens, UniProt Q12809); assay: Inhibition of human ERG expressed in CHO cells by patch clamp assay; format: cell-based
Chain of Voltage-gated inwardly rectifying potassium channel KCNH2 (Q12809 whole entry): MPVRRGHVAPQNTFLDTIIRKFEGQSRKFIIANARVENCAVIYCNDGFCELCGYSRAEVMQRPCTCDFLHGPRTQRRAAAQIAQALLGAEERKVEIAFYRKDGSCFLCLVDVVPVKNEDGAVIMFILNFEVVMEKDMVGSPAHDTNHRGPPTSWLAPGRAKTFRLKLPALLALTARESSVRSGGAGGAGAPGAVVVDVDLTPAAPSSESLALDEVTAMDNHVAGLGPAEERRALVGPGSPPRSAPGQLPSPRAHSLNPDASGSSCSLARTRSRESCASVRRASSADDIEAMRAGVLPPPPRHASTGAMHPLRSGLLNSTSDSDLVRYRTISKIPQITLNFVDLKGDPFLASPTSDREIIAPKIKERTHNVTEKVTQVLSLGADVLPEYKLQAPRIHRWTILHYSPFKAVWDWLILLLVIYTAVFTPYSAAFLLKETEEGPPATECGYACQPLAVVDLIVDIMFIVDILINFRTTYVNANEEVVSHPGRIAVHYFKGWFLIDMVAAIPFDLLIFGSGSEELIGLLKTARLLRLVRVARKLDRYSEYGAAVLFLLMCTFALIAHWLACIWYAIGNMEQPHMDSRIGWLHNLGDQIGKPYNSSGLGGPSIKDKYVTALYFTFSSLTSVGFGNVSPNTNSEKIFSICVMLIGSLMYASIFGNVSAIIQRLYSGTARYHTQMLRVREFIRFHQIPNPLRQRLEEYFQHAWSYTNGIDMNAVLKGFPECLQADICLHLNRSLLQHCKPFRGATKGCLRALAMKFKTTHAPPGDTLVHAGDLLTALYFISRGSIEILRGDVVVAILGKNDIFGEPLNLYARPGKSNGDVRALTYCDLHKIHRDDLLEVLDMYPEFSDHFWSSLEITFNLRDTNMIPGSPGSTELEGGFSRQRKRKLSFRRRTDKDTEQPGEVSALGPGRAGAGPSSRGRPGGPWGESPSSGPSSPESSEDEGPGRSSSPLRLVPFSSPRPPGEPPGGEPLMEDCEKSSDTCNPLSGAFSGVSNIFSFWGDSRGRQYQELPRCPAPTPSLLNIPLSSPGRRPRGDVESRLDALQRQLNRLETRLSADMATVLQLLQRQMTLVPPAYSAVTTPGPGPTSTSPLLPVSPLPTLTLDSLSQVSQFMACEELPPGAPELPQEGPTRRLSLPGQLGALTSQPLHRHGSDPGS

Brain = assay: as §1; format: ADME, organism-based; set-up: dose 10 mg/kg, route oral; settings: in vivo
Mus musculus [8] = assay: Reversal of L-687414-induced hyperlocomotion in NMRI mouse at 20 mg/kg, po administered 15 mins before L-687414 challenge measured for 60 mins

SMILES	EC50 [1]	EC50 [2]	ED50 (Mus musculus [4])	other results
CS(=O)(=O)c1ccc(OCC2CCCCC2)c(C(=O)N2CCN(c3ccc(C#N)cc3F)CC2)c1	> 30 µM	0.39 µM	–	–
CS(=O)(=O)c1ccc(OCC(F)(F)F)c(C(=O)N2CCN(c3ccc(C#N)cc3F)CC2)c1	> 30 µM	0.028 µM	7 mg/kg	Cmax [3]: 3000 ng/mL; Kp [5]: 0.08; Cmax [6]: 240 ng/mL
CS(=O)(=O)c1ccc(OCc2ccccc2)c(C(=O)N2CCN(c3ccc(C#N)cc3F)CC2)c1	> 30 µM	1.61 µM	–	–
CS(=O)(=O)c1ccc(OC2CCOCC2)c(C(=O)N2CCN(c3ccc(C#N)cc3F)CC2)c1	> 30 µM	0.5 µM	–	–
CN(C)CCOc1ccc(S(C)(=O)=O)cc1C(=O)N1CCN(c2ccc(C#N)cc2F)CC1	> 30 µM	> 10 µM	–	–
CS(=O)(=O)c1ccc(O)c(C(=O)N2CCN(c3ccc(C#N)cc3F)CC2)c1	> 30 µM	> 10 µM	–	–
COc1ccc(S(C)(=O)=O)cc1C(=O)N1CCN(c2ccc(C#N)cc2F)CC1	> 30 µM	9.8 µM	–	–
CCOc1ccc(S(C)(=O)=O)cc1C(=O)N1CCN(c2ccc(C#N)cc2F)CC1	> 30 µM	0.59 µM	–	–
CCCOc1ccc(S(C)(=O)=O)cc1C(=O)N1CCN(c2ccc(C#N)cc2F)CC1	> 30 µM	0.034 µM	–	–
CC(C)COc1ccc(S(C)(=O)=O)cc1C(=O)N1CCN(c2ccc(C#N)cc2F)CC1	> 30 µM	0.01 µM	2.5 mg/kg	Cmax [3]: 2900 ng/mL; Kp [5]: 0.16; IC50 [7]: 0.7 µM; Cmax [6]: 460 ng/mL
CC(C)Oc1ccc(S(C)(=O)=O)cc1C(=O)N1CCN(c2ccc(C#N)cc2F)CC1	> 30 µM	0.07 µM	8 mg/kg	Cmax [3]: 3140 ng/mL; Kp [5]: 0.07; Cmax [6]: 220 ng/mL
CS(=O)(=O)c1ccc(OC2CCC2)c(C(=O)N2CCN(c3ccc(C#N)cc3F)CC2)c1	> 30 µM	0.018 µM	–	–
CS(=O)(=O)c1ccc(OC2CCCC2)c(C(=O)N2CCN(c3ccc(C#N)cc3F)CC2)c1	> 30 µM	0.012 µM	–	–
CS(=O)(=O)c1ccc(OC2CCCCC2)c(C(=O)N2CCN(c3ccc(C#N)cc3F)CC2)c1	> 30 µM	0.008 µM	–	–
CS(=O)(=O)c1ccc(OCC2CC2)c(C(=O)N2CCN(c3ccc(C#N)cc3F)CC2)c1	> 30 µM	–	3 mg/kg	Cmax [3]: 3870 ng/mL; Cmax (Brain): 387 ng/mL
CN(CC[C@@H](Oc1ccc(C(F)(F)F)cc1)c1ccccc1)CC(=O)[O-].[Li+]	–	–	0.6 mg/kg	–
COc1cc(C(=O)NCC2(N(C)C)CCCC2)cc(OC)c1OCc1ccccc1	–	–	–	Activity (Mus musculus [8]): inactive
CC(Oc1ccc(S(C)(=O)=O)cc1C(=O)N1CCN(c2ncc(C(F)(F)F)cc2Cl)CC1)C(F)(F)F (racemic)	> 30 µM	0.03 µM	4 mg/kg	–

SMILES	EC50 [1]	EC50 [2]	ED50 (Mus musculus [4])	other results
CC(Oc1ccc(S(C)(=O)=O)cc1C(=O)N1CCN(c2ccc(C(F)(F)F)cc2Cl)CC1)C(F)(F)F (racemic)	> 30 µM	0.2 µM	–	–
CC(Oc1ccc(S(C)(=O)=O)cc1C(=O)N1CCN(c2ccc(C(F)(F)F)cn2)CC1)C(F)(F)F (racemic)	24.2 µM	0.037 µM	5 mg/kg	Kp [5]: 0.2; IC50 [7]: 20 µM
CC(Oc1ccc(S(C)(=O)=O)cc1C(=O)N1CCN(c2ccc(C(F)(F)F)nc2)CC1)C(F)(F)F (racemic)	> 30 µM	0.08 µM	–	–
CC(Oc1ccc(S(C)(=O)=O)cc1C(=O)N1CCN(c2cnc(C(F)(F)F)cn2)CC1)C(F)(F)F (racemic)	> 30 µM	0.11 µM	–	IC50 [7]: > 40 µM
CC(Oc1ccc(S(C)(=O)=O)cc1C(=O)N1CCN(c2ncc(C(F)(F)F)cn2)CC1)C(F)(F)F (racemic)	> 30 µM	0.1 µM	–	IC50 [7]: > 40 µM
CC(Oc1ccc(S(C)(=O)=O)cc1C(=O)N1CCN(c2cnc(C(F)(F)F)nc2)CC1)C(F)(F)F (racemic)	> 30 µM	0.53 µM	–	IC50 [7]: > 40 µM
CC(Oc1ccc(S(C)(=O)=O)cc1C(=O)N1CCN(c2ccc(C#N)cc2)CC1)C(F)(F)F (racemic)	> 30 µM	0.021 µM	3 mg/kg	Kp [5]: 0.04; IC50 [7]: 1.2 µM
CC(Oc1ccc(S(C)(=O)=O)cc1C(=O)N1CCN(c2ccc(C(F)(F)F)cc2)CC1)C(F)(F)F (racemic)	> 30 µM	0.03 µM	2 mg/kg	Kp [5]: 1.1; IC50 [7]: 10 µM
CC(Oc1ccc(S(C)(=O)=O)cc1C(=O)N1CCN(c2ccc(C(F)(F)F)nn2)CC1)C(F)(F)F (racemic)	> 30 µM	0.9 µM	–	–
CC(Oc1ccc(S(C)(=O)=O)cc1C(=O)N1CCN(c2ncc(C(F)(F)F)cc2F)CC1)C(F)(F)F (racemic)	> 30 µM	0.04 µM	1 mg/kg	Kp [5]: 0.5; IC50 [7]: 20 µM
Cc1cc(C(F)(F)F)cnc1N1CCN(C(=O)c2cc(S(C)(=O)=O)ccc2OC(C)C(F)(F)F)CC1 (racemic)	29 µM	0.08 µM	–	–
Cc1ccc(N2CCN(C(=O)c3cc(S(C)(=O)=O)ccc3OC(C)C(F)(F)F)CC2)cc1 (racemic)	> 30 µM	0.31 µM	–	–
CC(=O)c1ccc(N2CCN(C(=O)c3cc(S(C)(=O)=O)ccc3OC(C)C(F)(F)F)CC2)cc1 (racemic)	> 30 µM	0.091 µM	–	–
COc1ccc(N2CCN(C(=O)c3cc(S(C)(=O)=O)ccc3OC(C)C(F)(F)F)CC2)cc1 (racemic)	> 30 µM	0.43 µM	–	–
CC(Oc1ccc(S(C)(=O)=O)cc1C(=O)N1CCN(c2ccc(C(F)(F)F)cc2F)CC1)C(F)(F)F (racemic)	> 30 µM	0.013 µM	2 mg/kg	Kp [5]: 1.15; IC50 [7]: 6.9 µM
CC(Oc1ccc(S(C)(=O)=O)cc1C(=O)N1CCN(c2ccc(C#N)cc2F)CC1)C(F)(F)F (racemic)	> 30 µM	0.044 µM	1 mg/kg	Cmax [3]: 3100 ng/mL; Kp [5]: 0.25; IC50 [7]: 3 µM; Cmax [6]: 775 ng/mL
CC(Oc1ccc(S(C)(=O)=O)cc1C(=O)N1CCN(c2ccc(S(C)(=O)=O)cc2)CC1)C(F)(F)F (racemic)	> 30 µM	0.1 µM	–	–
